Assay results: ChEMBL document CHEMBL3992522, “Antileishmanial Activity of Pyrazolopyridine Derivatives and Their Potential as an Adjunct Therapy with Miltefosine” (J Med Chem, 2017)
The source made the active and inactive calls. The calls are words filed in the database; no cut-off is given here.

What was measured:
Assay type in all cases: functional
Leishmania donovani [1] = experiment: Antileishmanial activity against Leishmania donovani MHOM/IN/80/DD8 promastigote forms harboring luciferase gene at 25 uM after 72 hrs by Steady-Glo reagent based luminescence assay relative to control; conditions: MHOM/IN/80/DD8, 72 h, read-out: GI
How it was run: (§1)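 Exponential-phase Dd8-Luc promastigotes at 1×10^6/mL in M199 with 10% FBS, 24 °C, given 50 and 25 µM for 72 h. Vehicle 0.1% DMSO. Steady-Glo added 1:1, luminescence (RLU) read. IC50 from four-parameter Hill regression, derived only where inhibition exceeded 90%. Means of at least three independent experiments.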

Leishmania donovani [2] = experiment: Antileishmanial activity against Leishmania donovani MHOM/IN/80/DD8 promastigote forms harboring luciferase gene at 50 uM after 72 hrs by Steady-Glo reagent based luminescence assay relative to control; conditions: MHOM/IN/80/DD8, 72 h, read-out: GI; how it was run: as §1
Leishmania donovani [3] = experiment: Antileishmanial activity against Leishmania donovani MHOM/IN/80/DD8 amastigote forms harboring luciferase gene infected in mouse J774 cells at 25 uM after 72 hrs by Steady-Glo reagent based luminescence assay relative to control; conditions: for inhibition of growth at 25 µM: MHOM/IN/80/DD8, J774, 72 h, read-out: GI
How it was run: (§2)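 Stationary-phase luciferase-expressing Dd8 promastigotes infected into J774 macrophages (4×10^4/mL seeded, 24 h, 37 °C, 5% CO2) at 1:8 macrophage:parasite for 24 h. Non-internalised parasites washed off. Compounds added at 50 and 25 µM in RPMI/10% FBS for 72 h. Lysis with Steady-Glo luciferin reagent plus PBS, luminescence read. Inhibition relative to untreated infected controls.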

Leishmania donovani [4] = experiment: Antileishmanial activity against Leishmania donovani MHOM/IN/80/DD8 amastigote forms harboring luciferase gene infected in mouse J774 cells at 50 uM after 72 hrs by Steady-Glo reagent based luminescence assay relative to control; conditions: for inhibition of growth at 50 µM: MHOM/IN/80/DD8, J774, 72 h, read-out: GI; how it was run: as §2

SMILES	inhibition of growth at 25 µM (Leishmania donovani [1]) [%]	inhibition of growth at 50 µM (Leishmania donovani [2]) [%]	growth inhibition (GI) (Leishmania donovani [3])	growth inhibition (GI) (Leishmania donovani [4])	inhibition of growth at 25 µM (Leishmania donovani [3]) [%]	inhibition of growth at 50 µM (Leishmania donovani [4]) [%]
COc1cc(-c2c3c(nc4c2c(-c2c[nH]c5ccccc25)nn4-c2ccc(Cl)cc2)CCC3=O)cc(OC)c1OC	66.8	72.3	inactive	inactive	–	–
CC1(C)CC(=O)C2=C(C1)Nc1c(c(-c3c[nH]c4ccccc34)nn1-c1ccc(Cl)cc1)C2c1cccs1 (stereo not drawn)	82.5	86.5	–	–	43.8	51.7
COc1cc(C2C3=C(CCC3=O)Nc3c2c(-c2c[nH]c4ccccc24)nn3-c2ccc(Cl)cc2)cc(OC)c1O (stereo not drawn)	79.1	89.6	–	–	25.2	30.7
COc1ccc(OC)c(-c2c3c(nc4c2c(-c2c[nH]c5ccccc25)nn4-c2ccc(F)cc2)-c2ccccc2C3=O)c1	49.8	58.3	inactive	inactive	–	–
COc1ccc(OC)c(-c2c3c(nc4c2c(-c2c[nH]c5ccccc25)nn4-c2ccc(Cl)cc2)-c2ccccc2C3=O)c1	44.6	53.6	inactive	inactive	–	–
CC1(C)CC(=O)c2c(nc3c(c(-c4c[nH]c5ccccc45)nn3-c3ccc(Cl)cc3)c2-c2ccc(Cl)cc2)C1	56.7	67.4	inactive	inactive	–	–
COc1ccc(C2C3=C(Nc4c2c(-c2c[nH]c5ccccc25)nn4-c2ccc(Cl)cc2)c2ccccc2C3=O)c(OC)c1OC (stereo not drawn)	64.2	67.4	inactive	inactive	–	–
O=C1C2=C(Nc3c(c(-c4c[nH]c5ccccc45)nn3-c3ccc(F)cc3)C2c2ccc(Cl)cc2)c2ccccc21 (stereo not drawn)	54.2	68.3	inactive	inactive	–	–
COc1cc(C2C3=C(CC(C)(C)CC3=O)Nc3c2c(-c2c[nH]c4ccccc24)nn3-c2ccc(Cl)cc2)cc(OC)c1OC (stereo not drawn)	79.3	86.7	–	–	23.6	28.2
CC1(C)CC(=O)C2=C(C1)Nc1c(c(-c3c[nH]c4ccccc34)nn1-c1ccc(Cl)cc1)C2c1ccc(Cl)cc1 (stereo not drawn)	62.5	65.4	inactive	inactive	–	–
COc1cc(-c2c3c(nc4c2c(-c2c[nH]c5ccccc25)nn4-c2ccc(Cl)cc2)-c2ccccc2C3=O)cc(OC)c1OC	28.3	41.1	inactive	inactive	–	–
CC1(C)CC(=O)c2c(nc3c(c(-c4c[nH]c5ccccc45)nn3-c3ccc(F)cc3)c2-c2ccc(Cl)cc2Cl)C1	44.6	48.4	inactive	inactive	–	–
COc1ccc(-c2c3c(nc4c2c(-c2c[nH]c5ccccc25)nn4-c2ccc(Cl)cc2)-c2ccccc2C3=O)c(OC)c1OC	52.6	63.4	inactive	inactive	–	–
COc1ccc(OC)c(-c2c3c(nc4c2c(-c2c[nH]c5ccccc25)nn4-c2ccc(Cl)c(Cl)c2)CC(C)(C)CC3=O)c1	41.3	51.8	–	–	24.6	41.3
COc1ccc(-c2c3c(nc4c2c(-c2c[nH]c5ccccc25)nn4-c2ccc(Cl)cc2)CC(C)(C)CC3=O)c(OC)c1OC	40.2	54.3	inactive	inactive	–	–
COc1ccc(-c2c3c(nc4c2c(-c2c[nH]c5ccccc25)nn4-c2ccc(Cl)c(Cl)c2)CC(C)(C)CC3=O)cc1OC	59.4	74.1	inactive	inactive	–	–

SMILES	inhibition of growth at 25 µM (Leishmania donovani [1]) [%]	inhibition of growth at 50 µM (Leishmania donovani [2]) [%]	growth inhibition (GI) (Leishmania donovani [3])	growth inhibition (GI) (Leishmania donovani [4])	inhibition of growth at 25 µM (Leishmania donovani [3]) [%]	inhibition of growth at 50 µM (Leishmania donovani [4]) [%]
O=C1C2=C(Nc3c(c(-c4c[nH]c5ccccc45)nn3-c3ccc(Cl)cc3)C2c2ccc(Cl)cc2)c2ccccc21 (stereo not drawn)	49.1	62.4	inactive	inactive	–	–
COc1ccc(OC)c(-c2c3c(nc4c2c(-c2c[nH]c5ccccc25)nn4-c2ccc(Cl)cc2)CCC3=O)c1	61.2	67.2	inactive	inactive	–	–
CC1(C)CC(=O)C2=C(C1)Nc1c(c(-c3c[nH]c4ccccc34)nn1-c1ccc(F)cc1)C2c1ccc(Cl)cc1 (stereo not drawn)	54.3	65.3	inactive	inactive	–	–
COc1ccc(-c2c3c(nc4c2c(-c2c[nH]c5ccccc25)nn4-c2ccc(Cl)cc2)CC(C)(C)CC3=O)cc1	44.3	52	inactive	inactive	–	–
COc1ccc(-c2c3c(nc4c2c(-c2c[nH]c5ccccc25)nn4-c2ccc(Cl)cc2)-c2ccccc2C3=O)cc1	27.5	33.4	inactive	inactive	–	–
COc1ccc(C2C3=C(CC(C)(C)CC3=O)Nc3c2c(-c2c[nH]c4ccccc24)nn3-c2ccc(Cl)c(Cl)c2)cc1OC (stereo not drawn)	52.3	59.5	inactive	inactive	–	–
CC1(C)CC(=O)c2c(nc3c(c(-c4c[nH]c5ccccc45)nn3-c3ccc(Cl)cc3)c2-c2ccc(Cl)cc2Cl)C1	35.7	40.6	inactive	inactive	–	–
CC1(C)CC(=O)c2c(nc3c(c(-c4c[nH]c5ccccc45)nn3-c3ccc(F)cc3)c2-c2ccc(Cl)cc2)C1	61.3	68.6	inactive	inactive	–	–
COc1ccc(-c2c3c(nc4c2c(-c2c[nH]c5ccccc25)nn4-c2ccc(Cl)c(Cl)c2)CCC3=O)cc1OC	52.4	81.1	–	–	20.8	34.3
COc1ccc(OC)c(C2C3=C(CCC3=O)Nc3c2c(-c2c[nH]c4ccccc24)nn3-c2ccc(Cl)cc2)c1 (stereo not drawn)	85.5	93.2	–	–	37.3	42.6
COc1cc(C2C3=C(CCC3=O)Nc3c2c(-c2c[nH]c4ccccc24)nn3-c2ccc(F)cc2)cc(OC)c1O (stereo not drawn)	56.5	66.9	inactive	inactive	–	–
COc1cc(-c2c3c(nc4c2c(-c2c[nH]c5ccccc25)nn4-c2ccc(Cl)cc2)CC(C)(C)CC3=O)cc(OC)c1OC	59.1	68.6	inactive	inactive	–	–
O=C1C2=C(Nc3c(c(-c4c[nH]c5ccccc45)nn3-c3ccc(Cl)cc3)C2c2cccs2)c2ccccc21 (stereo not drawn)	65.3	69.2	inactive	inactive	–	–
COc1ccc(OC)c(-c2c3c(nc4c2c(-c2c[nH]c5ccccc25)nn4-c2ccc(Cl)cc2)CC(C)(C)CC3=O)c1	50.7	69.6	inactive	inactive	–	–
COc1cc(C2C3=C(CCC3=O)Nc3c2c(-c2c[nH]c4ccccc24)nn3-c2ccc(Cl)cc2)cc(OC)c1OC (stereo not drawn)	78.4	81.2	–	–	45.2	59.6
COc1ccc(OC)c(-c2c3c(nc4c2c(-c2c[nH]c5ccccc25)nn4-c2ccc(F)cc2)CC(C)(C)CC3=O)c1	84.1	90.3	–	–	22.4	27.9
